{"data": "Experimental data gathered from unrelated publications", "read-out": "cell growth or viability", "note": "Compare with care: the assays were run in different laboratories."}
{"Compound": "CC1(C)[C@@H](O)CC[C@]2(C)[C@H]3C(=O)C=C4[C@@H]5C[C@@](C)(C(=O)O)CC[C@]5(C)CC[C@@]4(C)[C@]3(C)CC[C@@H]12", "cell line": "human Skin fibroblast", "assay": "MTT", "setting": "48 h", "IC50": "48.2 µM"}
{"Compound": "O=C(N/N=C/c1c(O)ccc2ccccc12)c1cc(-c2ccc3ccccc3c2)n[nH]1", "cell line": "WM278", "assay": "MTS", "setting": "48 h", "IC50": "8 µM"}
{"Compound": "CCn1c(C)c(N=Nc2ccc(C)cc2)sc1=NN=C(C)c1c(O)c2ccccc2oc1=O", "cell line": "human Skin fibroblast", "assay": "MTT", "setting": "48 h", "IC50": "> 100 µM"}
{"Compound": "CC[C@]1(O)C[C@@H]2CN(CCc3c([nH]c4ccccc34)[C@@](C(=O)OC)(c3cc4c(cc3OC)N(C)[C@H]3[C@@](O)(C(=O)OC)[C@H](OC(C)=O)[C@]5(CC)C=CCN6CC[C@]43[C@@H]65)C2)C1", "cell line": "KB 3-1", "assay": "MTT", "IC50": "0.0526 µM"}
{"Compound": "O=c1[nH]cc(S(=O)(=O)Nc2cccc(-c3nnc(-c4cccc(Cl)c4)o3)c2)c(=O)[nH]1", "cell line": "SK-MES-1", "assay": "MTT", "setting": "24 h", "IC50": "13.9 µM"}
{"Compound": "Oc1ccc(Nc2nc(-c3ccc(Cl)cc3)cs2)cc1", "cell line": "WM278", "assay": "MTS", "setting": "72 h", "IC50": "23.6 µM"}
{"Compound": "O=C(O)c1ccc2c(c1)nc(Nc1cccc(Cl)c1)c1ccncc12", "cell line": "HD-MB03", "IC50": "0.501 µM"}
{"Compound": "O=C(Nc1nnc(-c2cc3ccccc3[nH]2)s1)c1cc2c([nH]c3ccccc32)c(-c2ccccc2)n1", "cell line": "BT-474", "assay": "MTT", "setting": "72 h", "IC50": "5.68 µM"}
{"Compound": "CC(C)C[C@H](NC(=O)[C@H](Cc1ccccc1)NC(=O)c1cnccn1)B(O)O", "cell line": "T84", "assay": "ATP luminescence", "IC50": "0.018 µM"}
{"Compound": "CC(=O)c1sc(=NN=C(C)c2c(O)c3ccccc3oc2=O)n(C)c1C", "cell line": "human Skin fibroblast", "assay": "MTT", "setting": "48 h", "IC50": "> 100 µM"}
{"Compound": "Nc1cc(C(F)(F)F)c(-c2cc(N3CCOCC3)nc(N3CCOCC3)n2)cn1", "cell line": "MB002", "setting": "7 days", "IC50": "0.173 µM"}
{"Compound": "COc1cc(Nc2nccc(-c3cnn4nc(OC)ccc34)n2)cc(C(F)(F)F)c1", "cell line": "NCI-H1563", "assay": "ATP luminescence", "IC50": "> 3 µM"}
{"Compound": "COc1cccc2c1C(=O)c1c(O)c3c(c(O)c1C2=O)C[C@@](O)(C(=O)CO)C[C@@H]3O[C@H]1C[C@H](N)[C@H](O)[C@H](C)O1", "cell line": "U373 MG", "assay": "SRB", "IC50": "0.88 µM"}
{"Compound": "Cc1cc2c(F)c(Oc3ncnn4cc(OC[C@@H](C)O)c(C)c34)ccc2[nH]1", "cell line": "HD-MB03", "setting": "7 days", "IC50": "> 10 µM"}
{"Compound": "CN(C)c1ccc2cc(C(=O)N[C@@H](CCCNC(=N)CCl)C(=O)NCc3ccccc3)ccc2c1", "cell line": "S-180", "setting": "48 h", "IC50": "8.4 µM"}
{"Compound": "COc1cccc2c1C(=O)c1c(O)c3c(c(O)c1C2=O)C[C@@](O)(C(=O)CO)C[C@@H]3O[C@H]1C[C@H](N)[C@H](O)[C@H](C)O1", "cell line": "BT-474", "assay": "MTT", "setting": "48 h", "IC50": "0.8 µg/mL"}
{"Compound": "COc1ccc(-c2nc(C(=O)Nc3nnc(-c4cc5ccccc5[nH]4)s3)cc3c2[nH]c2ccccc23)cc1", "cell line": "BT-474", "assay": "MTT", "setting": "72 h", "IC50": "4.09 µM"}
{"Compound": "Cc1c(C(=O)Nc2ccc(N3C[C@@H](C)O[C@@H](C)C3)nc2)cccc1-c1ccc(OC(F)(F)F)cc1", "cell line": "MB002", "setting": "7 days", "IC50": "> 10 µM"}
{"Compound": "CCN1C(=O)C(C)SC1=NN=C(C)c1c(O)c2ccccc2oc1=O (stereo not shown)", "cell line": "human Skin fibroblast", "assay": "MTT", "setting": "48 h", "IC50": "> 100 µM"}
{"Compound": "O=C(Nc1ccccc1CO)c1c[nH]c2ccc(Cl)cc12", "cell line": "SK-N-BE", "assay": "MTT", "IC50": "17 µM"}
{"Compound": "CNc1ncc2cc(-c3ccc(-c4cccc(C)n4)cc3Cl)c(=O)n(C[C@H]3OC[C@H](N)CO3)c2n1", "cell line": "CFPAC-1", "assay": "MTT", "setting": "24 h", "IC50": "23.9 µM"}
{"Compound": "CC(=NN=c1sc(N=Nc2ccc(C)cc2)c(C)n1C)c1c(O)c2ccccc2oc1=O", "cell line": "human Skin fibroblast", "assay": "MTT", "setting": "48 h", "IC50": "> 100 µM"}
{"Compound": "Nc1nc2[nH]cc(CCc3ccc(C(=O)N[C@@H](CCC(=O)O)C(=O)O)cc3)c2c(=O)[nH]1", "cell line": "MB002", "setting": "7 days", "IC50": "0.0635 µM"}
{"Compound": "CCn1c(C)csc1=NN=C(C)c1c(O)c2ccccc2oc1=O", "cell line": "human Skin fibroblast", "assay": "MTT", "setting": "48 h", "IC50": "> 100 µM"}
{"Compound": "COc1cccc(OCCCN)c1-c1cc(Nc2cnc(C#N)cn2)n[nH]1", "cell line": "MB002", "setting": "7 days", "IC50": "0.0263 µM"}
{"Compound": "COc1cccc2c1C(=O)c1c(O)c3c(c(O)c1C2=O)C[C@@](O)(C(=O)CO)C[C@@H]3O[C@H]1C[C@H](N)[C@H](O)[C@H](C)O1", "cell line": "BT-474", "assay": "MTT", "setting": "72 h", "IC50": "1.82 µM"}
{"Compound": "CCOC(=O)c1sc(=NN=C(C)c2c(O)c3ccccc3oc2=O)n(C)c1C", "cell line": "human Skin fibroblast", "assay": "MTT", "setting": "48 h", "IC50": "> 100 µM"}
{"Compound": "CCc1cc2c(cc1N1CCC(N3CCOCC3)CC1)C(C)(C)c1[nH]c3cc(C#N)ccc3c1C2=O", "cell line": "MB002", "setting": "7 days", "IC50": "0.396 µM"}
{"Compound": "CC(=NN=C1SC(C)C(=O)N1C)c1c(O)c2ccccc2oc1=O (stereo not shown)", "cell line": "human Skin fibroblast", "assay": "MTT", "setting": "48 h", "IC50": "> 100 µM"}
{"Compound": "Cn1c(-c2nnc(NC(=O)c3cc4c([nH]c5ccccc54)c(-c4ccccc4)n3)s2)cc2ccccc21", "cell line": "BT-474", "assay": "MTT", "setting": "72 h", "IC50": "17.6 µM"}
{"Compound": "C[C@]1(c2nc3c(C(N)=O)cccc3[nH]2)CCCN1", "cell line": "HD-MB03", "setting": "7 days", "IC50": "> 10 µM"}
